Converted amounts (≈) assume the structure as drawn.
How the values were obtained:
Type in all cases: functional
Details in all cases: read-out: ED50 (the source's name)
KB = experiment: Cytotoxicity against human KB cells
In short: (§1)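 In vitro cytotoxicity against a tumor-cell panel. Panel: KB (nasopharyngeal carcinoma), A-549 (human lung carcinoma), HCT-8 (human colon adenocarcinoma), RPMI-7951 (human melanoma), TE-671 (human medulloblastoma) and P-388 (murine leukemia). The procedure follows published protocols.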

A549 = experiment: Cytotoxicity against human A549 cells; in short: as §1
HCT-8 = experiment: Cytotoxicity against human HCT8 cells; in short: as §1
P388 = experiment: Cytotoxicity against mouse P388 cells; in short: as §1
TE-671 = experiment: Cytotoxicity against human TE671 cells; in short: as §1
RPMI-7951 = experiment: Cytotoxicity against human RPMI7951 cells; in short: as §1

SMILES | EC50 (KB) [µg/mL] | EC50 (A549) [µg/mL] | EC50 (HCT-8) [µg/mL] | EC50 (P388) [µg/mL] | EC50 (TE-671) [µg/mL] | EC50 (RPMI-7951) [µg/mL]
CC(=O)OC[C@]12[C@H](OC(C)=O)[C@@H](O)[C@@H]3[C@@H](OC(C)=O)[C@@]14O[C@@]3(C)COC(=O)c1cccnc1[C@H](C)[C@H](C)C(=O)O[C@@H]([C@H](OC(=O)c1ccc(=O)n(C)c1)[C@@H]2OC(=O)c1ccccc1)[C@@]4(C)O [EMARGINATINE F] | 0.51 (≈ 0.555 µM) | 5.5 (≈ 5.99 µM) | 1.29 (≈ 1.4 µM) | 0.69 (≈ 0.751 µM) | 0.21 (≈ 0.229 µM) | < 0.1
C/C=C(\C)C(=O)O[C@H]1[C@@H](OC(=O)c2ccc(=O)n(C)c2)[C@@H]2OC(=O)[C@@H](C)[C@@H](C)c3ncccc3C(=O)OC[C@]3(C)O[C@@]4([C@H](OC(C)=O)[C@H]3[C@@H](OC(C)=O)[C@@H](OC(C)=O)[C@]14COC(C)=O)[C@]2(C)O [EMARGINATINE G] | > 10 | > 10 | > 10 | > 10 | > 10 | > 10
